Bioassay records from PubChem BioAssay.
TCR-CD3 inh = blocks the human TCR-CD3 interaction; TAMRA-labeled TCR probe fluorescence, biochemical; inhibition, % at 9.4 µM; actives 0.37% (n = 360,000); AID 651800;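 further: recombinant mutant TCR 2C K166C tagged with TAMRA read by polarization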
SIAE primary = inhibitors of human sialic acid acetylesterase SIAE; SIAE FP-Rh probe binding, fluorescence polarization; inhibition, % at 9.66 µM; actives 0.69% (n = 370,000);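 active means inhibition above a cutoff: mean of compounds within the control limits plus 3 SD of those, cut at about 17% in these data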
Target sequence (Q9HAT2 whole entry, looked up): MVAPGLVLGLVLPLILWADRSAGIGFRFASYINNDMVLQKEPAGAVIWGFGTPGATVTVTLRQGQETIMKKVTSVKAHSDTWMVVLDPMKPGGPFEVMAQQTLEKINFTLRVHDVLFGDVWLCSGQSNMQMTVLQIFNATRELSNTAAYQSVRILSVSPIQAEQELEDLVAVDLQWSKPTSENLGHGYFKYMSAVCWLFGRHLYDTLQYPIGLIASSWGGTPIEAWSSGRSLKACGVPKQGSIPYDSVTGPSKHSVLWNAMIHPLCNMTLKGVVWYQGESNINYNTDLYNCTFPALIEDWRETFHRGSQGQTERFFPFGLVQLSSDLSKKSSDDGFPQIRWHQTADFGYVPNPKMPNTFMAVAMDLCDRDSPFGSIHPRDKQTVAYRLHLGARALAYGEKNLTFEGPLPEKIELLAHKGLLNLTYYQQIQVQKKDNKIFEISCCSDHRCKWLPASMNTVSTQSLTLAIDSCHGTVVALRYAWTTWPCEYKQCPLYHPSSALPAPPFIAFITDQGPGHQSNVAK
ARNT TACC3 PPI = ARNT/TACC3 interaction disruption | AlphaScreen His-ARNT PAS-B/GST-TACC3 binding, luminescence; TACC3 fragment carries E629A point mutation | AID 623870 | actives 0.66% (n = 390,000) | inhibition, % at 9.99 µM;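 active means mean inhibition of replicates at least 50% and at least half of replicates each reaching 50%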
HTRA1 inhibitor = blocks human HTRA1 serine peptidase; actives 0.5% (n = 340,000); Q92743; AID 504803; inhibition, % at 5.96 µM; recombinant HTRA1, FP-rhodamine activity-based probe, fluorescence polarization; in the data active means inhibition above about 36%
ABHD4 inh = inhibits mouse alpha/beta hydrolase domain 4; Q8VD66; purified mABHD4, FP-Rh probe fluorescence polarization; inhibition, % at 8.92 µM; actives 0.54% (n = 370,000);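 active means inhibition exceeding the mean over every tested compound plus 3 SD, cut at about 30% in these data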
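assay system = mABHD4 protein | compound dosing = single nominal dose of 8.92 µM, 0.89% DMSO final | read-out basis = percent inhibition of probe binding, normalized to plate controls | schedule = Enzyme–compound pre-incubation 45 min, then probe 60 min, both 25 °C | detection = fluorescence polarization, excitation 525 nm, emission 598 nm, BODIPY TMR filters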
HTRA1 conf = HTRA1 (human) inhibition, confirmation; AID 540248; shares compounds with HTRA1 inhibitor; recombinant HTRA1, FP-rhodamine activity-based probe, fluorescence polarization; actives 66% (n = 1,600); inhibition, % at 5.96 µM;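 active means mean inhibition over three repeats above a set limit taken from the earlier primary screen, cut at about 37% in these data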;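 further: inhibitors block probe binding so polarization drops and inhibition rises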
BSA TAMRA ctr = counter-screen for TCR-CD3 interaction inhibitors: BSA probe; shares compounds with TCR-CD3 inh; TAMRA-labeled BSA probe fluorescence counterscreen; inhibition, % at 9.4 µM; actives 10% (n = 1,200); in the data active means inhibition above about 23%
TCR-CD3 conf = confirmation of human TCR-CD3 interaction inhibitors; shares compounds with TCR-CD3 inh; TAMRA-labeled TCR probe fluorescence binding assay; inhibition, % at 9.4 µM; actives 48% (n = 1,200); AID 652036
mABHD4 conf = ABHD4 (mouse) inhibition, FP confirmation | shares compounds with ABHD4 inh | purified mABHD4, FP-Rh probe fluorescence polarization | inhibition, % at 8.92 µM | actives 55% (n = 1,800);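 active means mean inhibition across replicates above the hit cutoff set in the primary screen, cut at about 30% in these data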
SIAE inh conf = human SIAE inhibition, confirmation; shares compounds with SIAE primary; SIAE FP-Rh activity-based probe, fluorescence polarization; inhibition, % at 9.66 µM; actives 13% (n = 2,300); AID 1117263;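 active means mean inhibition of the replicates above the hit cutoff set in the primary screen, cut at about 17% in these data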;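 further: inhibitors lower polarization as more probe stays unbound to SIAE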
Each line names hits and unclear results; the compound was inactive in the other large screens (follow-up assays come after a bar, where shown). The list is not random: actives were taken first. Their share in the collection is about 1.8%. Unless noted, no stated cut-off is given here; in the data, active means inhibition above about 19%; inactive means the rest.

O=C(/C=C/c1ccc(O)c(O)c1)c1ccc(S(=O)(=O)N2CCCCCC2)cc1	SIAE primary 45, HTRA1 inhibitor 55 | HTRA1 conf 56 | SIAE inh conf inactive
COc1cccc2c1C(=O)c1c(O)c3c(c(O)c1C2=O)CC(O)(C(=O)CO)CC3OC1CC(N(C)C)C(O)C(C)O1 (stereo unspecified)	TCR-CD3 inh 148, SIAE primary 61, HTRA1 inhibitor 68, ABHD4 inh 79 | HTRA1 conf 66 | BSA TAMRA ctr 167 | TCR-CD3 conf 136 | mABHD4 conf 61 | SIAE inh conf 40
CCN(C(=O)CN1c2ccccc2CC1C)c1c(N)n(Cc2ccccc2)c(=O)[nH]c1=O (stereo unspecified)	none
C[C@@H]1CCCCO[C@H](CN(C)S(=O)(=O)c2cccs2)[C@H](C)CN([C@@H](C)CO)C(=O)c2cc(NC(=O)Nc3ccc(C(F)(F)F)cc3)ccc2O1	none (no result: TCR-CD3 inh, SIAE primary, HTRA1 inhibitor, ABHD4 inh)
O=C(N/N=C/c1ccc(O)c(O)c1)c1cc(-c2ccccc2)nc2ccccc12	SIAE primary 19, HTRA1 inhibitor 63 | HTRA1 conf 76 | SIAE inh conf inactive
C[C@H]1CN([C@@H](C)CO)C(=O)Cc2cc(NS(=O)(=O)c3ccccc3)ccc2O[C@@H]1CN(C)Cc1ccc(-c2ccccc2)cc1	none (no result: TCR-CD3 inh, SIAE primary, HTRA1 inhibitor, ABHD4 inh)
c1cc2c3c(cccc3c1)NC1(CCCCCC1)N2	SIAE primary 19, HTRA1 inhibitor 39 | HTRA1 conf 51 | SIAE inh conf inactive
COc1cc2[nH]c(=S)nc(NCC3CCCO3)c2cc1OC (stereo unspecified)	none (no result: ARNT TACC3 PPI)
O=[N+]([O-])c1cc2oc3c(c2c(C=NCc2ccccc2)c1O)CCCC3	SIAE primary 28, HTRA1 inhibitor 43, ABHD4 inh 31 | HTRA1 conf 54 | mABHD4 conf 31 | SIAE inh conf inactive
c1cc2c3c(cccc3c1)NC1(CCC3(CC1)Nc1cccc4cccc(c14)N3)N2	SIAE primary 38, HTRA1 inhibitor 56 | HTRA1 conf 55 | SIAE inh conf inactive
Oc1ccc(N=Cc2ccc(OCc3ccccc3)cc2)cc1	TCR-CD3 inh 32, SIAE primary 45, HTRA1 inhibitor 63, ABHD4 inh 68 | HTRA1 conf inactive | BSA TAMRA ctr inactive | TCR-CD3 conf inactive | mABHD4 conf inactive | SIAE inh conf inactive
Clc1ccc(C2Nc3cccc4cccc(c34)N2)c(Cl)c1	SIAE primary 20, HTRA1 inhibitor 54, ABHD4 inh 30 | HTRA1 conf inactive | mABHD4 conf 32 | SIAE inh conf inactive
Cc1c2cc(O)c(=O)cc-2oc2cc(O)c(O)cc12	TCR-CD3 inh 184, SIAE primary 56, HTRA1 inhibitor 49, ABHD4 inh 35 (no result: ARNT TACC3 PPI) | HTRA1 conf 125 | BSA TAMRA ctr active | TCR-CD3 conf active | SIAE inh conf 104
CC(C)(C)[S@@](=O)N1Cc2cc(C(=O)N[C@H]3CCN(Cc4ccccc4)C3)nc(-c3cccc(-c4cccnc4)c3)c2[C@H]1CCO	none (no result: TCR-CD3 inh, SIAE primary, HTRA1 inhibitor, ABHD4 inh)
O=C(C1CCCC1)N1CCCCN2[C@@H](CO)[C@H](c3ccc(C#CC4(O)CCCC4)cc3)[C@@H]2C1	none (no result: TCR-CD3 inh, SIAE primary, HTRA1 inhibitor, ABHD4 inh)
Cn1c2ccccc2c2cc(/C=N/NC(=O)c3cc(O)ccc3O)ccc21	TCR-CD3 inh 43, SIAE primary 50, HTRA1 inhibitor 64, ABHD4 inh 52 | HTRA1 conf 64 | BSA TAMRA ctr inactive | TCR-CD3 conf 23 | mABHD4 conf inactive | SIAE inh conf inactive
Cc1ccc(C2=NN(C3=NN=C(N)Cc4ncnn43)C(O)(C(F)(F)F)C2)cc1 (stereo unspecified)	none
C[C@@H]1CN([C@@H](C)CO)C(=O)c2cccc(NC(=O)C3CCCCC3)c2O[C@@H]1CN(C)C(=O)Nc1ccc(F)cc1	none (no result: TCR-CD3 inh, SIAE primary, HTRA1 inhibitor, ABHD4 inh)
COc1ccc(OC)c(N)c1	TCR-CD3 inh 23, SIAE primary 28, HTRA1 inhibitor 66, ABHD4 inh 41 | HTRA1 conf inactive | BSA TAMRA ctr inactive | TCR-CD3 conf inactive | mABHD4 conf inactive | SIAE inh conf inactive
Cc1cc(C)c(S(=O)(=O)N2CCN(c3ccccc3)CC2)c(C)c1	none
CCCCC(=Nc1ccc(N)cc1)C1=C(O)C(C(=O)OC)C(C)(C)CC1=O (stereo unspecified)	TCR-CD3 inh 50, SIAE primary 44, HTRA1 inhibitor 64, ABHD4 inh 72 | HTRA1 conf inactive | BSA TAMRA ctr inactive | TCR-CD3 conf inactive | mABHD4 conf inactive | SIAE inh conf inactive
C=CCNc1nc(NCCOC)c2sc(-c3ccccc3)cc2n1	none (no result: ARNT TACC3 PPI, HTRA1 inhibitor)
O=C(Nc1ccc(O)cc1)C1CC=CCC1 (stereo unspecified)	SIAE primary 23, HTRA1 inhibitor 48 | HTRA1 conf 42 | SIAE inh conf inactive
C[C@H](CO)N1C[C@H](C)[C@@H](CN(C)S(=O)(=O)c2ccc(C#N)cc2)OCc2ccccc2-c2ccccc2C1=O	none (no result: TCR-CD3 inh, SIAE primary, HTRA1 inhibitor, ABHD4 inh)
CN(C)c1ccc2nc3ccc(=O)cc-3sc2c1	TCR-CD3 inh 145, SIAE primary 82, HTRA1 inhibitor 58, ABHD4 inh 113 (no result: ARNT TACC3 PPI) | HTRA1 conf 79 | BSA TAMRA ctr 123 | TCR-CD3 conf 103 | mABHD4 conf 56 | SIAE inh conf 68
CC(C)CN=Cc1c(O)c([N+](=O)[O-])cc2oc3c(c12)CCCC3	SIAE primary 24, HTRA1 inhibitor 44 | HTRA1 conf 43 | SIAE inh conf inactive
CCCC(=O)NC(c1ccccc1Cl)c1c(O)ccc2ccccc12 (stereo unspecified)	none
Cc1nnc(Nc2ccc(C(=O)O)cc2)[nH]c1=O	none
C[C@H](CO)N1C[C@H](C)[C@H](CN(C)S(=O)(=O)c2ccc(Oc3ccccc3)cc2)OCc2cn(nn2)CCCC1=O	none (no result: TCR-CD3 inh, SIAE primary, HTRA1 inhibitor, ABHD4 inh)
CCCNC(=O)Nc1ccc2c(c1)OC[C@@H](C)N(Cc1cccnc1)C[C@@H](C)[C@H](OC)CN(C)C2=O	none (no result: TCR-CD3 inh, SIAE primary, HTRA1 inhibitor, ABHD4 inh)
CC1=CC(C)(C)N2C(=O)C(=Nc3ccc(O)cc3)c3cccc1c32	TCR-CD3 inh 42, SIAE primary 22, HTRA1 inhibitor 53, ABHD4 inh 60 | HTRA1 conf inactive | BSA TAMRA ctr inactive | TCR-CD3 conf inactive | mABHD4 conf inactive | SIAE inh conf inactive
O=C(Cc1cccs1)N=Nc1c(O)[nH]c2ccc(Br)cc12	none
CCOC(=O)C1=C(C)N(c2ccccc2)C(=O)C1	none
